From PubChem
Neddyl block: blocks human cullin neddylation; actives 0.58% (n = 360,000); P61081+Q13564; TR-FRET cullin neddylation, biochemical; inhibition, % at 25 µM; in the data active means inhibition above about 36%
ARFGAP1 inhibitor: inhibits rat ARF GTPase activating protein 1. Q62848. Arfgap1-stimulated ARF1 GTP hydrolysis, GDP FP detection. inhibition, % at 16.5 µM. actives 0.26% (n = 360,000);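 active means inhibition above a per-plate limit, mean inhibition of low control wells plus 3 SD, cut at about 25% in these data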
Target sequence (Q62848 1-136 limits assumed): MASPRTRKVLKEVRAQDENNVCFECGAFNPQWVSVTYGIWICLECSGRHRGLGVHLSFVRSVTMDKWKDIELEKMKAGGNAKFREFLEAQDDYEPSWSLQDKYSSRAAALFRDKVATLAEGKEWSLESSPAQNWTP
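Assay system: purified rat His6-Arfgap1 residues 1-136 (GAP domain); Reagent: human Δ17 ARF1 bound to GTP; Dosing: 16.5 µM single point, 1.26% DMSO; Times: GTP hydrolysis reaction 2 h at 25 °C; Signal: FP, GDP Alexa 633 tracer displaced from anti-GDP antibody, 620/688 nm; Measure: % inhibition from polarization.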
H9c2 protect: modulators protecting cardiomyocytes from myocardial damage. H9c2 cardiomyocytes, H2O2 injury protection, ATPLite, 2 h. protection from H2O2 cell death, % at 20 µM. actives 0.63% (n = 360,000). AID 588492;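 active means compounds giving at least 50% protection of heart cells from peroxide-induced death in the single-dose screen, raw or plate-pattern-corrected value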
ASAP1 GAP inh: inhibitors of human ASAP1 ArfGAP activity; ASAP1-stimulated ARF1 GTP hydrolysis, GDP FP detection; actives 0.19% (n = 360,000); inhibition, % at 16.5 µM; in the data active means inhibition above about 25%
Target sequence (Q9ULH1 325-724 limits assumed): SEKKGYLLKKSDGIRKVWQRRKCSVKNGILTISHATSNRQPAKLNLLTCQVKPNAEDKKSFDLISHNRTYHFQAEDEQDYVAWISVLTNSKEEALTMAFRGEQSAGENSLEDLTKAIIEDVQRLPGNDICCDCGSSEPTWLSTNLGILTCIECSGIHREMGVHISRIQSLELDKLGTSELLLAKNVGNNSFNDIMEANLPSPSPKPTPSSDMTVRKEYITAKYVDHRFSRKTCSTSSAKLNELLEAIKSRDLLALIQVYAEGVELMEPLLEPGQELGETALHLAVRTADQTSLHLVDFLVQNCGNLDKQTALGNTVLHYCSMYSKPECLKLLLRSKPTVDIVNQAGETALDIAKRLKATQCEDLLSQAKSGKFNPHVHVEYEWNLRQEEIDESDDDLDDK
Neddyl conf: cullin neddylation inhibition, confirmation. calls only at 25 µM. shares compounds with Neddyl block. AID 652217. TR-FRET cullin neddylation biochemical assay. actives 13% (n = 1,800); in the data active means inhibition above about 40%;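 further: neddylation substrate is the cullin 1 ring ligase complex with SKP2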
Of the large screens only hits and unclear results are named; the others gave an inactive call (follow-up assays come after a bar, where shown). Rows were chosen to be rich in hits. Some 1.6% of all compounds tested hit in one or more screens of this group.

COc1cc2c(cc1OC)/C(=C/C(=O)c1ccc(C)cc1)NCC2	Neddyl block 43 | Neddyl conf inactive
O=C(N[C@H](Cc1ccccc1)C(=O)N1CCN(c2ccc(Cl)cn2)CC1)[C@H]1O[C@@H](n2ccc(=O)[nH]c2=O)[C@H](O)[C@@H]1O	none (no result: Neddyl block, H9c2 protect)
Clc1cccc(N/N=C/c2ccc(N3CCOCC3)s2)c1	Neddyl block 41 | Neddyl conf inactive
Cc1ccccc1OCC(=O)N/N=C/c1cc2ccccc2nc1Cl	none
COc1ccc2oc(C(=O)NC(C)(C)C)c(C)c2c1	Neddyl block 44 | Neddyl conf inactive
CN(Cc1ccccc1)C(CNS(=O)(=O)c1ccccc1)c1ccccc1 (stereo not drawn)	none
CC(C)OC(=O)/C(=C/c1ccc2c(c1)c1ccccc1n2C)NC(=O)c1ccccc1	Neddyl block 46 | Neddyl conf inactive
O=c1cc(-c2ccc(O)cc2)oc2c(-c3c(O)cc(O)c4c(=O)cc(-c5ccc(O)cc5)oc34)c(O)cc(O)c12	none
OC(c1ccccc1)(c1nc(-c2cccc(C(F)(F)F)c2)cs1)C(F)(F)F (stereo not drawn)	none
COc1ccc(Cn2c(C)c(CC(=O)Nc3ccc(Oc4cccnc4)c(C)c3)c3ccccc32)cc1	none (no result: Neddyl block, H9c2 protect)
COc1ccc(CN2C[C@@]3(O)CC[C@@H](O)[C@@H](OC)[C@@H]3[C@@](C)(O)[C@@H]2CC=C(C)C)cc1	none (no result: Neddyl block, H9c2 protect)
CSc1nc2sc3c(c2c(=O)[nH]1)CCCC3	none
C[C@@H]1CN([C@@H](C)CO)S(=O)(=O)c2ccc(Br)cc2O[C@@H]1CN(C)C(=O)NC1CCCCC1	none
O=C(Cc1ccccc1)NN=Cc1ccccc1	none
COc1cccc(/C=N/NC(=O)COc2cccc3cccnc23)c1O	none
COC(=O)C[C@@H]1C=C[C@@H](NS(=O)(=O)c2ccccc2OC)[C@@H](CO)O1	none (no result: H9c2 protect)
COCc1cc(N2CCNC[C@@H]2C)ccc1N1CCN(Cc2ccccc2)[C@@H](C)C1	none (no result: Neddyl block, H9c2 protect)
O=C(NC1CCCCC1)c1ccc2ccccc2c1O	none (not shown: Neddyl block)
O=C(CSc1ccc2nnc(-c3cccnc3)n2n1)Nc1ccccc1C(F)(F)F	Neddyl block 48
CCCc1c(C(=O)N/N=C/c2c(OC)ccc3ccccc23)nnn1-c1nonc1N	Neddyl block 49.1 | Neddyl conf inactive
CCOC(=O)C1=CCN(S(=O)(=O)c2ccccc2Br)C1c1ccc(Cl)cc1 (stereo not drawn)	none (no result: Neddyl block, H9c2 protect)
Cc1cccc(NS(=O)(=O)c2ccccc2)n1	Neddyl block 41.5 | Neddyl conf inactive
Cc1ccc(/C=N/NC(=O)C2CC(=O)N(c3ccccc3)C2)s1 (stereo not drawn)	none
CC(C)CC(C(=O)NC1CCCCC1)N(Cc1cccs1)C(=O)c1snc(C(N)=O)c1N (stereo not drawn)	H9c2 protect 51.3
O=C(O)c1cccc(-n2sc3ccccc3c2=O)c1	H9c2 protect 78.3
CCOc1cc(N2CCOCC2)c(OCC)cc1NC(=O)c1cc(C)cc(C)c1	none
NC(=O)c1ncn([C@@H]2O[C@H](C(=O)N3CCN(Cc4ccccn4)CC3)[C@@H](O)[C@H]2O)n1	none (no result: Neddyl block, H9c2 protect)
CCOC(=O)C1=C[C@@H](C(C)(C)C)N(S(=O)(=O)c2ccc([N+](=O)[O-])cc2)[C@H]1c1ccccc1Cl	none (no result: Neddyl block, H9c2 protect)
CCOC(=O)N(C)C[C@@H]1OCc2cnnn2CCCC(=O)N([C@H](C)CO)C[C@@H]1C	none
c1ccc2c(c1)nnn2Cn1nnc2ccccc21	none
Cn1c(=O)c2cc3ccccc3nc2n(C)c1=O	Neddyl block 48 | Neddyl conf active
CCOC(=O)CC1(CC)Oc2ccccc2N1S(=O)(=O)c1ccc(C)cc1 (stereo not drawn)	none (no result: H9c2 protect)
O=S1(=O)c2cccc3cccc(c23)N1CCBr	Neddyl block 41.9 | Neddyl conf inactive
COC(=O)C1=C(C)N(Cc2ccccc2C(F)(F)F)C(=NCc2cccc(C(F)(F)F)c2)NC1CCc1ccccc1 (stereo not drawn)	none (no result: Neddyl block, H9c2 protect)
Cn1c(O)c(/C=N/NC(=O)c2cc3ccccc3cc2O)c2ccccc21	none (not shown: Neddyl block)
CCCCNC(=O)c1cc2c(C)cc(C)cc2[nH]1	Neddyl block 44 | Neddyl conf inactive
O=C(CN1CC(=O)Oc2ccccc21)OCC(=O)c1ccc(F)cc1	none
Nc1cc2c(cc1Br)-c1c(C(=O)O)cccc1C2O (stereo not drawn)	Neddyl block 39.4 | Neddyl conf inactive
O=C(NCc1ccccc1)[C@@H]1CCCN1C(=O)[C@H]1CCCN1C(=O)c1cccs1	none (no result: Neddyl block, H9c2 protect)
Cc1ccc(S(=O)(=O)N2CCN(C(=O)N3CCOCC3)C2C)cc1 (stereo not drawn)	none
Cc1nnn(-c2nonc2N)c1C(=O)N/N=C/c1cccc2ccccc12	Neddyl block 43.4 | Neddyl conf inactive
CCCCS(=O)(=O)N1C2=NC(C(=O)OCC)=C(C(=O)OCC)C3N(Cc4ccc(C#N)cc4)c4ccccc4[C@]23C[C@H]1C(=O)OC (stereo partly drawn)	none (no result: Neddyl block, H9c2 protect)
CCOc1ccc(CCNC(=O)CN2C(=O)NC3(CCCCC3C)C2=O)cc1OCC (stereo not drawn)	none
C=CCNC(=S)/N=c1/ccccn1CCC	Neddyl block 50.9 | Neddyl conf inactive
Cc1ccc2sc(=O)[nH]c2c1	none
COc1ccc2cc(C(=O)N/N=C/c3cc(OC)c(OC)c(OC)c3)[nH]c2c1	Neddyl block 42.8 | Neddyl conf active
COC(=O)c1cccc([N+](=O)[O-])c1CN1CCCC(C(N)=O)C1 (stereo not drawn)	Neddyl block 42 | Neddyl conf inactive
COc1ccc(/C=C2/SC(=O)N(CCC(=O)Nc3ccc(C)cc3)C2=O)cc1OC	none (no result: Neddyl block, H9c2 protect)
COC(=O)c1cc2c(c3c4ccccc4n(S(=O)(=O)c4ccc(C)cc4)c13)C(=O)N(C)C2	none (no result: Neddyl block, H9c2 protect)
O=C(Nc1ccc2c(c1)C(=O)NC2=O)c1cccc(C(F)(F)F)c1	Neddyl block 40 | Neddyl conf inactive
CCOC(=O)c1c(C)[nH]c(C(=O)OC/C(O)=C(\C#N)c2nc3ccccc3[nH]2)c1C	none (no result: ARFGAP1 inhibitor, ASAP1 GAP inh)
COc1ccc(S(=O)(=O)N2CCOCC2)cc1NC(=O)Cc1ccc(F)cc1	none
Cc1cc2n(n1)C(c1ccc(O)cc1)Nc1ccccc1-2 (stereo not drawn)	Neddyl block 42.3 | Neddyl conf inactive
O=C(Cc1ccccc1)Nc1cccc(-c2nc3ncccc3o2)c1	none (not shown: Neddyl block)
CCCCn1c2nc3ccccc3nc2c2c(=O)n(-c3ccccc3)cnc21	Neddyl block 47.1 | Neddyl conf inactive
Cc1oc2c(O)c(O)ccc2c(=O)c1-c1ccccc1	H9c2 protect 68.9
O=C(NNC1OC(CO)C(O)C(O)C1O)c1cccnc1 (stereo not drawn)	none
Oc1ccc(/C=N/Nc2ccnc3cc(Cl)ccc23)c(O)c1O	none
CCOc1cc(N2CCOCC2)c(OCC)cc1NC(=O)c1ccccc1	none
Cc1cc(C)c2c(NC(=O)CCl)nn(C)c2n1	Neddyl block 40.3 | Neddyl conf inactive
CC(C)N1C(=O)/C(=C\c2nc3ccccc3c(=O)[nH]2)c2ccccc21	H9c2 protect 85.2
O=C(O)c1cccc(Nc2c3ccccc3nc3ccccc23)c1	Neddyl block 41 | Neddyl conf inactive
CCOC(=O)c1c(C)[nH]c(C(=O)Nc2cc(OCC)c(N3CCOCC3)cc2OCC)c1C	Neddyl block 44.6 | Neddyl conf inactive
N#C/C(=C\c1ccc(O)c(O)c1)C(=O)NCCCc1ccccc1	H9c2 protect 89
COc1ccc(OC)c(NC=C2C(=O)OC3(CCCCC3)OC2=O)c1	Neddyl block 52 | Neddyl conf inactive
COc1ccc2c(c1)[nH]c1c(Cl)ncnc12	Neddyl block 40 | Neddyl conf inactive
